Series [1] concerns HT-29. Kind of series: Cellular uptake in human HT29 cells relative to unglycosylated TPP(p-DegOH)3. The class given is ADME, cell-based.
In series [2] the test system is Y79. Kind of series: Toxicity against human Y79 cells at 2 uM after 4 hrs in dark. Particulars: y79, 4 h; call rule not given here. The class given is cell-based. Summed up:
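Y79 cells were plated at 2 × 10^5 cells/mL in COON's medium with 2% FCS. They were exposed to 2 µM dye (DMSO stock diluted in medium) for 4 h in the dark, then centrifuged, washed and resuspended in fresh complete medium with no irradiation. Survival fraction was measured by MTT at 570/640 nm.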

Series [3] has as its system Y79. As to the kind of experiment: Cellular uptake in human Y79 cells relative to unglycosylated TPP(p-DegOH)3. Type of series: ADME, cell-based.
Series [4] concerns Y79. Kind of series: Survival of human Y79 cells at 2 uM irradiated with 514 nM light at the fluence of 1 J/cm2 after 4 hrs. Type of series: functional. Particulars: Y79, light or radiation study, read-out: LD50 (the source's name). The gist of the method:
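Y79 retinoblastoma cells (ATCC, suspension in COON's medium with 20% FCS) plated at 2 × 10^5 cells/mL in COON's with 2% FCS. Dye added from a 5 mg/mL DMSO stock, incubated 4 h in the dark, then cells centrifuged, washed and resuspended in fresh complete medium. Ar+ laser irradiation at 514 nm, 1 J/cm2. MTT viability read 24 h later at 570/640 nm.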

A short description of series [5]: Partition coefficient of the compound, log P. The class given is physicochemical. Particulars: octanol/water.
The test system of series [6] is B16. Kind of series: Cellular uptake in mouse B16 cells relative to unglycosylated TPP(p-DegOH)3. The class given is ADME, cell-based.
The test system of series [7] is B16. Kind of series: Survival of mouse B16 cells at 2 uM irradiated with 514 nM light at the fluence of 5 J/cm2 after 4 hrs. Particulars: B16, light or radiation study, read-out: LD50 (the source's name). Type of series: functional. Summed up: (§1)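 Adherent cells (human HT29 colorectal adenocarcinoma; murine B16 melanoma) seeded at 10^5 cells/mL. Dye added from a DMSO stock and incubated 4 h in DMEM with 2% FCS in the dark. Irradiation at 514 nm, 5 J/cm2, in the same dye-containing medium. Survival measured by MTT colorimetric assay.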

Series [8] deals with HT-29. Kind of series: Survival of human HT29 cells at 2 uM irradiated with 514 nM light at the fluence of 5 J/cm2 after 4 hrs. The class given is functional. Particulars: HT-29, light or radiation study, read-out: LD50 (the source's name). The gist of the method:
as §1

The values below come from ChEMBL document CHEMBL1146069, “Photodynamic efficiency of diethylene glycol-linked glycoconjugated porphyrins in human retinoblastoma cells” (J Med Chem, 2006).

Take `OCCOCCOc1ccc(-c2c3nc(c(-c4ccccc4)c4ccc([nH]4)c(-c4ccc(OCCOCCO)cc4)c4ccc([nH]4)c(-c4ccc(OCCOCCO)cc4)c4nc2C=C4)C=C3)cc1`: the Ratio in series [1], in series [3] and in series [6] was 1 in each case. Moreover, the Activity entry in series [2] was “Not Active”. Also, the CC50 in series [4] was > 2 µM. For the same compound, the logP in series [5] was > 2.

Turning to `OC[C@H]1O[C@@H](SCCOCCOc2ccc(-c3c4nc(c(-c5ccccc5)c5ccc([nH]5)c(-c5ccc(OCCOCCS[C@@H]6O[C@H](CO)[C@H](O)[C@@H](O)[C@H]6O)cc5)c5ccc([nH]5)c(-c5ccc(OCCOCCS[C@@H]6O[C@H](CO)[C@H](O)[C@@H](O)[C@H]6O)cc5)c5nc3C=C5)C=C4)cc2)[C@H](O)[C@H](O)[C@H]1O`, the results for the Ratio in series [1], in series [3] and in series [6] were 3, 3.5 and 2.7, respectively. Moreover, the Activity result in series [2] was “Not Active”. Besides, the CC50 in series [7] was determined as 2 µM; in series [4], 0.6 µM; in series [8], 0.82 µM. Also, the logP in series [5] is -0.07.

`OC[C@H]1O[C@@H](OCCOCCOc2ccc(-c3c4nc(c(-c5ccccc5)c5ccc([nH]5)c(-c5ccc(OCCOCCO[C@@H]6O[C@H](CO)[C@H](O)[C@@H](O)[C@H]6O)cc5)c5ccc([nH]5)c(-c5ccc(OCCOCCO[C@@H]6O[C@H](CO)[C@H](O)[C@@H](O)[C@H]6O)cc5)c5nc3C=C5)C=C4)cc2)[C@H](O)[C@H](O)[C@H]1O`: the Ratio in series [1] is listed as 4.4; in series [3], 3.7; in series [6] it was 4. For the same compound, the Activity result in series [2] is reported as “Not Active”. The results for the CC50 in series [7], in series [4] and in series [8] were 0.68 µM, 0.6 µM and 0.25 µM, respectively. This compound yielded a log partition coefficient (logP) in series [5] of 0.23.

`OC[C@H]1O[C@H](OCCOc2ccc(-c3c4nc(c(-c5ccccc5)c5ccc([nH]5)c(-c5ccc(OCCO[C@H]6O[C@H](CO)[C@@H](O)[C@@H](O)[C@@H]6O)cc5)c5ccc([nH]5)c(-c5ccc(OCCO[C@H]6O[C@H](CO)[C@@H](O)[C@H](O)[C@@H]6O)cc5)c5nc3C=C5)C=C4)cc2)[C@@H](O)[C@@H](O)[C@@H]1O`: the Ratio in series [1] was 1.7; in series [3], 1.6; in series [6], 1.8. For the same compound, the Activity entry in series [2] is listed as “Not Active”. For the same compound, the CC50 in series [7] came out at 0.85 µM; in series [4], 0.6 µM; in series [8], 0.44 µM. The same compound yielded a logP in series [5] of 0.78.

Take `OC[C@H]1O[C@H](OCCOCCOc2ccc(-c3c4nc(c(-c5ccccc5)c5ccc([nH]5)c(-c5ccc(OCCOCCO[C@H]6O[C@H](CO)[C@@H](O)[C@H](O)[C@@H]6O)cc5)c5ccc([nH]5)c(-c5ccc(OCCOCCO[C@H]6O[C@H](CO)[C@@H](O)[C@H](O)[C@@H]6O)cc5)c5nc3C=C5)C=C4)cc2)[C@@H](O)[C@@H](O)[C@@H]1O`: the Ratio in series [1] was 5; in series [3] it was 4.9; in series [6] it was 6.5. Further, the Activity entry in series [2] was “Not Active”. Further, the CC50 in series [7] turned out to be 0.43 µM; in series [4] it was 0.35 µM; in series [8] it was 0.35 µM. Also, the logP in series [5] amounted to 0.02.

For `OC[C@H]1O[C@H](OCCOCCOc2ccc(-c3c4nc(c(-c5ccccc5)c5ccc([nH]5)c(-c5ccc(OCCOCCO[C@H]6O[C@H](CO)[C@H](O)[C@@H](O)[C@H]6O)cc5)c5ccc([nH]5)c(-c5ccc(OCCOCCO[C@H]6O[C@H](CO)[C@H](O)[C@@H](O)[C@H]6O)cc5)c5nc3C=C5)C=C4)cc2)[C@H](O)[C@H](O)[C@H]1O`, the values for the Ratio in series [1] and in series [3] were 1.8 and 2, respectively. In series [2], the Activity result is “Not Active”. Besides, the CC50 in series [7] was 0.1 µM; in series [4], 0.05 µM; in series [8], 0.82 µM. The compound further came in with a logP in series [5] of 0.5.

With `OC[C@H]1O[C@H](SCCOCCOc2ccc(-c3c4nc(c(-c5ccccc5)c5ccc([nH]5)c(-c5ccc(OCCOCCS[C@H]6O[C@H](CO)[C@@H](O)[C@H](O)[C@@H]6O)cc5)c5ccc([nH]5)c(-c5ccc(OCCOCCS[C@H]6O[C@H](CO)[C@@H](O)[C@H](O)[C@@H]6O)cc5)c5nc3C=C5)C=C4)cc2)[C@@H](O)[C@@H](O)[C@@H]1O`, the results for the Ratio in series [1], in series [3] and in series [6] were 1.2, 1.4 and 1.3, respectively. Further, in series [2], the Activity entry is on record as “Not Active”. In addition, the CC50 was 2 µM in series [7], 0.65 µM in series [4] and > 2 µM in series [8]. This compound yielded a lipophilicity (logP) in series [5] of 0.46.

A word on the logP: it is the decadic logarithm of the partition coefficient of the neutral form, usually between octanol and water.
